Compounds with a hit are over-represented: about 0.9% of the library has one in this group of screens.
RGS4-Gao reg: modulates binding of RGS4 to human Galphao. P09471. Multiplexed bead flow cytometry; actives lie on both sides. binding response (% of control), % at 10 µM. 0.33% of 220,000 active. AID 1415; in the data active = binding response below about 49% or above about 150%; inactive = in between;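 also: fluorescent Galphao activated with aluminum fluoride binding bead-coupled RGS4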
Target sequence (P09471 whole entry, looked up): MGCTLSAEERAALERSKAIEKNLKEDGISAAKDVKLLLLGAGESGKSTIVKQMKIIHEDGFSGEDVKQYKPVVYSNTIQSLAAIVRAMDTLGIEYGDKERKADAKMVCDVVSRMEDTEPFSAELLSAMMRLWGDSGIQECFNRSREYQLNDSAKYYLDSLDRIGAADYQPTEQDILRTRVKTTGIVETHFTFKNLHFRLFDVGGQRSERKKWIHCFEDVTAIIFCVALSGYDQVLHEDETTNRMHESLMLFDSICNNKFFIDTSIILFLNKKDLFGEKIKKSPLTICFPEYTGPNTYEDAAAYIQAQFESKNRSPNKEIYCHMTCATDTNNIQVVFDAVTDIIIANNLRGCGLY
RGS16-Gao HTS: modulates binding between human RGS16 and Galphao | O15492+P09471 | bead-based flow cytometry RGS16-Galphao binding, fluorescence; actives lie on both sides | binding response (% of control), % at 10 µM | 0.38% of 220,000 active | AID 1441; call rule not given here;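 also: Galphao activated by GDP with aluminum fluoride before binding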
Target sequence (O15492 whole entry, looked up): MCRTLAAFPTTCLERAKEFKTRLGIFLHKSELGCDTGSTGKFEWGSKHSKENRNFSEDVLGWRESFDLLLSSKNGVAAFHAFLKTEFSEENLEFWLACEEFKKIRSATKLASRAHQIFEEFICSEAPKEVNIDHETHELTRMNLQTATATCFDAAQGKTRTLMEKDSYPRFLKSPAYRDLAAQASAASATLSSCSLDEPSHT
Target sequence (P09471 whole entry, looked up): as the sequence (P09471 whole entry, looked up) above
RGS8-Gao reg: regulators of human RGS8-Galphao interaction; P09471; multiplexed bead flow cytometry, RGS8-Galphao binding; actives lie on both sides; response (percent of control binding), % at 10 µM; 0.34% of 220,000 active; AID 1423; in the data active = response below about 60% or above about 140%; inactive = in between;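 also: Galphao activated as the GDP aluminium fluoride complex binding bead-coupled RGS8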
RGS7-Gao: regulators of human RGS7-Galphao interaction; AID 1439; 0.35% of 220,000 active; Multiplexed bead flow cytometry, RGS7-Galphao binding; actives lie on both sides; binding response (% of control), % at 10 µM; in the data active = binding response below about 49% or above about 150%; inconclusive = no clear call, values can overlap the other calls; inactive = in between;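 also: fluorescent Galphao held in activated GDP-AlF4 state binding bead-coupled RGS7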
ABCG2 inh: human ABCG2 inhibition, ABCB1 as counter-screen; 0.1% of 190,000 active; Q9UNQ0; IgMXP3 cells, JC-1 efflux, flow cytometry; inhibition, % at 6.6 µM;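 active = inhibition above 80%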;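 also: 0% = DMSO and 100% = nicardipine control wells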
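Test system: IgMXP3 (ABCG2) plus far-red-tagged CCRF-Adr (ABCB1) cells / Amount: 3 million cells/mL in well / Reagent: JC-1 transporter substrate / Timing: 10 min compound exposure, 25 °C / Signal: flow cytometry, 530 nm JC-1 signal / Read-out: percent efflux inhibition, scaled nicardipine 100% to DMSO 0% / Benchmarks: nicardipine as high control, DMSO as low control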
ABCB1 block: inhibitors of human ABCB1 transporter, ABCG2 counter-screen | P08183 | CCRF-Adr cells, JC-1 efflux, flow cytometry | inhibition, % at 6.6 µM | 0.067% of 190,000 active | AID 1326; in the data active = inhibition above about 40%;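 also: 0% = vehicle and 100% = reference inhibitor; higher value means more JC-1 retained so stronger ABCB1 efflux block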
ABCB1 single pt: confirmation of human ABCB1 transporter inhibitors, ABCG2 counter-screen; shares compounds with ABCG2 inh; CCRF-Adr cells, JC-1 efflux, flow cytometry; inhibition, % at 6.6 µM; 7% of 270 active;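 active = inhibition of pump activity above 50%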;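 also: 0% = DMSO and 100% = nicardipine full pump inhibition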
ABCG2 single pt: confirmation of human ABCG2 transporter inhibitors, ABCB1 counter-screen | 6% of 270 active | inhibition, % at 6.6 µM | IgMXP3 cells, JC-1 efflux, flow cytometry | AID 1453 | shares compounds with ABCG2 inh;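 active = inhibition above 50%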;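 also: 0% = DMSO wells and 100% = nicardipine pump inhibitor wells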
IgMXP3 autofluor: counter-screen for ABCG2 inhibitors: compound fluorescence in IgMXP3 cells; fluorescence at 6.6 µM; compound autofluorescence 488/530 nm, flow; stronger effect = higher value; shares compounds with ABCG2 inh; 30% of 270 active;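 active = fluorescence in ABCG2-expressing cells above the plate's control-well mean plus 3 SD, cut at about 15 in these data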;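 also: median cell fluorescence with compound minus that of DMSO-treated control cells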
CCRF-Adr fluor: counter-screen for ABCB1 inhibitors: compound fluorescence in CCRF-Adr cells | shares compounds with ABCG2 inh | compound autofluorescence 488/530 nm, flow cytometry; stronger effect = higher value | fluorescence at 6.6 µM | 30% of 270 active | AID 1483;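 active = fluorescence beyond the plate control mean plus 3 SD, with a fluorescence-to-maximum score over 2, cut at about 25 in these data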
The depositor's hits bear a star; ? = inconclusive; · = no result shown.

SMILES	RGS4-Gao reg	RGS16-Gao HTS	RGS8-Gao reg	RGS7-Gao	ABCG2 inh	ABCB1 block	ABCB1 single pt	ABCG2 single pt	IgMXP3 autofluor	CCRF-Adr fluor
CCOC(=O)c1cc(C#N)c(C)nc1N(CC)CC	139	137	123	?	·	·	·	·	·	·
CCN1/C(=C/c2ccc3cc(C)cc(C)c3[n+]2CC)Sc2cc(C)ccc21	95	108	99	100	22	3	·	·	·	·
CCCCCCc1cc2cc(-c3nnc(-c4ccccc4O)o3)c(=O)oc2cc1O	111	111	100	109	79	48*	15	11	116*	111*
COc1ccc(CCNc2cc(N3CCN(C(=O)c4ccc(C)cc4)CC3)ccc2[N+](=O)[O-])cc1OC	95	56	84	95	22	37	26	34	-2	-0.84
c1ccc2[nH]c(CSc3ncnc4c3oc3ccccc34)nc2c1	101	107	99	103	3	1	·	·	·	·
CN(C)c1ccc(/C=C2\N=C(c3ccc(Cl)c([N+](=O)[O-])c3)NC2=O)cc1	100	100	101	101	83*	83*	4	5	75*	94*
O=C(c1ccc(Br)o1)N1CCc2ccccc21	101	105	101	96	2	0	·	·	·	·
O=C(NNS(=O)(=O)c1ccc2ccccc2c1)c1cc(-c2ccccn2)nc2ccccc12	91	54	79	96	-6	0	·	·	·	·
O=C(Nc1cc(S(=O)(=O)N2CCCCC2)ccc1N1CCCCC1)c1ccncc1	111	111	107	?	·	·	·	·	·	·
Cc1ccccc1Cn1cc(S(=O)(=O)CC(=O)Nc2nccs2)c2ccccc21	99	99	100	103	83*	9	7	14	-1.1	-2.1
COc1cc(C(=O)N/N=C/c2ccc(OC)c(CN3CCN(c4ccc(F)cc4)CC3)c2)ccc1O	105	104	102	108	16	45*	64*	37	-2	-3.1
S=c1[nH]nc(-c2ccc3ccccc3n2)n1-c1ccc2ncccc2c1	98	84	94	97	64	0	6	11	32*	20
COc1ccc(-c2cc(C#N)nc(Cl)n2)cc1	98	98	99	?	·	·	·	·	·	·
Cc1ccc2nc(/C(C#N)=C\c3ccc([N+](=O)[O-])o3)[nH]c2c1	101	78	91	100	0	61*	11	24	42*	47*
Cc1cc([N+](=O)[O-])ccc1NC(=O)Nc1ccccc1F	100	101	101	?	106*	2	1	40	-0.99	4
COc1ccc(Cc2nc3c4c(ncn3n2)Oc2ccc3ccccc3c2C4c2ccc(OC)c(OC)c2)cc1 (configuration not stated)	102	102	100	102	7	10	30	18	-2.3	-4.1
O=C(CN1CCOCC1)Nc1ccccc1-c1ccccc1	88	86	91	87	0	0	·	·	·	·
O=[N+]([O-])c1cc(Cl)ccc1NCCNS(=O)(=O)c1ccccc1	105	101	102	100	119*	3	7	18	2.3	32*
O=C(c1ccc([N+](=O)[O-])cc1[N+](=O)[O-])n1cnc2ccccc21	101	99	100	98	4	1	·	·	·	·
CCOc1ccc(NC(=S)NC(=O)c2c(Cl)cnn2CC)c([N+](=O)[O-])c1	102	103	101	102	1	0	·	·	·	·
Cc1ccc(-c2c(C(=O)NCc3ccc(F)cc3)oc(=O)c3ccccc23)cc1	100	104	101	102	83*	27	9	27	5.3	9.9
C#CCNC(=O)C1=C[C@H](C)[C@@H](CCCO)[C@H](OCC)O1	98	96	97	95	0	0	·	·	·	·
O=C(Nc1ccccc1)Nc1cc([N+](=O)[O-])ccc1F	101	109	104	104	11	1	·	·	·	·
CCOc1ccc(OCc2cccc(C(=O)N/N=C/c3cccnc3)c2)cc1	108	118	108	107	87*	2	-2	22	4.2	3.2
COC(=O)c1sc2cc([N+](=O)[O-])cc(SCC(C)C)c2c1N	115	118	101	113	154*	61*	-2	22	46*	112*
SMILES	RGS4-Gao reg	RGS16-Gao HTS	RGS8-Gao reg	RGS7-Gao	ABCG2 inh	ABCB1 block	ABCB1 single pt	ABCG2 single pt	IgMXP3 autofluor	CCRF-Adr fluor
COc1ccccc1NC(=O)C1=C(C)NC(=O)NC1c1ccccc1F (configuration not stated)	99	102	98	104	3	0	·	·	·	·
O=C(Cn1cnc2scc(-c3ccc(Br)cc3)c2c1=O)N1CCOCC1	102	100	100	106	2	1	·	·	·	·
O=C(c1ccco1)N1CCN(c2nc(C(F)(F)F)nc3c2nnn3Cc2ccccc2)CC1	98	101	99	99	64	15	23	27	73*	37*
O=C(Nc1nc2ccc([N+](=O)[O-])cc2s1)c1c(F)cccc1F	100	103	102	?	80	1	0	30	-3.4	-5.7
COc1ccc(Oc2ccc(/C=C/C(=O)c3ccc(O)cc3)cc2[N+](=O)[O-])cc1	104	104	101	101	4	0	·	·	·	·
COc1cc(CC(=O)OCC(=O)Nc2cc([N+](=O)[O-])ccc2Cl)cc(OC)c1OC	101	103	101	98	81*	3	3	41	21*	-1.6
COc1ccc(/C=N/NC(=O)c2ccccc2F)cc1CN1CCN(c2ccc(F)cc2)CC1	104	78	100	98	24	52*	31	7	0.36	-2.3
Cc1cc(C)c(C#N)c(SCc2ccccc2[N+](=O)[O-])n1	101	66	88	106	101*	7	6	48	-1.1	-2
CC(Cc1cccs1)NC(=S)Nc1ccc(Cl)c(Cl)c1 (configuration not stated)	110	213	127	110	61	1	-4	7	3.2	10
CC(C)CN1C(=O)c2ccc(NC(=O)Cc3ccccc3)cc2C1=O	99	100	102	?	40	2	·	·	·	·
CC(C)c1cccc(C(C)C)c1NC(=O)COC(=O)C1=COCCO1	101	101	99	?	3	0	·	·	·	·
CC(C)CCC(C(=O)O)C(C)CC(=O)Nc1ccn(-c2ccccc2)n1 (configuration not stated)	102	102	101	?	·	·	·	·	·	·
